Laboratory results taken from ChEMBL document CHEMBL4304827, “Design, synthesis and evaluation of structurally diverse chrysin-chromene-spirooxindole hybrids as anticancer agents” (Bioorg Med Chem, 2019).

Assays:
[1] = system: A549; test: Induction of apoptosis in human A549 cells incubated for 24 hrs by annexin V FITC and PI staining based flow cytometry; assay type: functional, cell-based
[2] = system: A549; test: Antimigratory activity in human A549 cells assessed as reduction in wound healing incubated for 36 hrs by wound healing assay; assay type: functional, cell-based
Outline: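 Confluent A549 monolayers, seeded at 1 × 10^5 cells/well, were scratched with a pipette tip. Medium was replaced with medium containing various concentrations and cells were incubated 36 h. Migration area was measured by microscopy and expressed as a percentage of control (control = 100%). Mean ± SD, ≥3 independent experiments.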

[3] = system: A549; test: Antiproliferative activity against human A549 cells assessed as reduction in cell proliferation incubated for 48 hrs by MTT assay; assay type: functional, cell-based; settings: A549, 48 h
Outline: (§1)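 Log-phase cells were plated at 5 × 10^3/well in RPMI-1640 with 10% FBS and cultured 24 h. Compounds were added at graded concentrations (DMSO <0.1%) for 48 h. MTT (5 mg/mL) was added for about 4 h, formazan was dissolved in DMSO and A490 was read. IC50 was calculated from ≥3 independent experiments and reported as mean ± SD. Chrysin served as positive control.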

[4] = system: PC-3; test: Antiproliferative activity against human PC3 cells assessed as reduction in cell proliferation incubated for 48 hrs by MTT assay; assay type: functional, cell-based; settings: PC-3, 48 h; outline: as §1
[5] = system: A549; test: Inhibition of colony formation in human A549 cells cultured in plate assessed as decrease in size and number of colonies formed incubated for 10 days by crystal violet staining based fluorescence microscopy; assay type: functional, cell-based
Outline: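 Log-phase A549 cells were seeded at 1 × 10^3/well and cultured 24 h. Medium containing various concentrations was added and cells were grown 10 days. Colonies were fixed in 4% paraformaldehyde for 30 min, stained with 0.1% crystal violet and imaged by microscopy. Colony percentage was calculated relative to control colonies. Mean ± SD, ≥3 experiments.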

[6] = system: A549; test: Inhibition of colony formation in human A549 cells culture in 0.3% RPMI-1640 medium agar assessed as decrease in size and number of colonies formed incubated for 20 days by NBT staining based assay; assay type: functional, cell-based
Outline: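 A549 cells at 1 × 10^5 cells/mL were treated with various concentrations in 0.3% medium-agar layered over 0.6% medium-agar. Cultures were kept at 37 °C and 5% CO2. Methods give 14 days; the figure legend gives 20 days. Colonies were stained with 1.5 mg/mL NBT and counted as a percentage of control. Mean ± SD, ≥3 experiments.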

[7] = system: A549; test: Induction of apoptosis in human A549 cells assessed as morphological changes by measuring rounded cells with weak adhesion incubated for 24 hrs; assay type: functional, cell-based
Outline: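 A549 cells were plated at 3 × 10^5/well and cultured 12 h, then exposed to various concentrations for 24 h. Morphology was observed by microscopy. AO-EB stain (1 mg/mL each, in PBS) was applied for 10 min at room temperature in the dark. Harvested cells were stained with PI for 15 min at room temperature in the dark, then washed. Both stains were examined by fluorescence microscopy.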

[8] = system: A549; test: Induction of apoptosis in human A549 cells assessed as early apoptotic cells at 50 uM incubated for 24 hrs by annexin V FITC and PI staining based flow cytometry (reference value: 0.53%); assay type: functional
[9] = system: A549; test: Induction of apoptosis in human A549 cells assessed as late apoptotic cells at 25 uM incubated for 24 hrs by annexin V FITC and PI staining based flow cytometry (reference value: 1.32%); assay type: functional
[10] = system: A549; test: Induction of apoptosis in human A549 cells assessed as late apoptotic cells at 50 uM incubated for 24 hrs by annexin V FITC and PI staining based flow cytometry (reference value: 1.32%); assay type: functional
[11] = system: A549; test: Induction of apoptosis in human A549 cells assessed as necrotic cells at 5 uM incubated for 24 hrs by annexin V FITC and PI staining based flow cytometry (reference value: 2.43%); assay type: functional
[12] = system: A549; test: Induction of apoptosis in human A549 cells assessed as necrotic cells at 25 uM incubated for 24 hrs by annexin V FITC and PI staining based flow cytometry (reference value: 2.43%); assay type: functional
[13] = system: A549; test: Induction of ROS production in human A549 cells incubated for 24 hrs by DCFH-DA staining based fluorescence microscopy; assay type: functional, cell-based
Outline: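 A549 cells were plated at 3 × 10^5/well and cultured 12 h, then treated with various concentrations for 24 h. They were washed in serum-free medium and loaded with DCFH-DA (10 μM) for 20 min at 37 °C in the dark. DCF fluorescence was imaged by fluorescence microscopy.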

[14] = system: A549; test: Induction of apoptosis in human A549 cells assessed as increase in caspase 3 activity at 100 uM incubated for 24 hrs by colorimetry relative to control; assay type: functional
Outline: (§2)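 A549 cells were plated at 3 × 10^5/well and cultured 12 h, then treated with various concentrations for 24 h. Cells were lysed on ice for 60 min. Lysate containing 200 μg protein was incubated with caspase-3, -8 or -9 colorimetric substrate at 37 °C for 4 h in the dark, and A405 was read. Activation = (treated − blank)/(control − blank). Mean ± SD, ≥3 experiments.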

[15] = system: A549; test: Induction of apoptosis in human A549 cells assessed as increase in caspase 9 activity at 100 uM incubated for 24 hrs by colorimetry relative to control; assay type: functional; outline: as §2
[16] = system: A549; test: Induction of apoptosis in human A549 cells assessed as upregulation of Cyt c protein expression incubated for 24 hrs by Western blot analysis; assay type: functional, cell-based
Outline: (§3)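 A549 cells were treated with various concentrations for 24 h and lysed in RIPA buffer with 1 mM PMSF. Protein (20 μg) was resolved on 8-12% SDS-PAGE and transferred to PVDF. Membranes were blocked in 5% milk and probed with primary antibodies overnight at 4 °C, then with anti-rabbit secondary. Bands were quantified by densitometry. Mean ± SD, ≥3 experiments.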

[17] = system: A549; test: Induction of apoptosis in human A549 cells assessed as downregulation of Bcl2 protein expression at 10 uM by Western blot analysis; assay type: functional, cell-based; settings: TDE = time-dependent effect
Outline: as §3, with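 “exposed to 10 μM” for “treated with various concentrations”, “different times” for “24 h”, “separated” for “resolved”, “incubated” for “probed”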

[18] = system: A549; test: Induction of apoptosis in human A549 cells assessed as downregulation of 5-Lox protein expression at 10 uM by Western blot analysis; assay type: functional, cell-based; settings: TDE = time-dependent effect
Outline: as §3, with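 “exposed to 10 μM” for “treated with various concentrations”, “different times” for “24 h”, “separated” for “resolved”, “incubated” for “probed”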

[19] = system: A549; test: Induction of apoptosis in human A549 cells assessed as downregulation of MDM2 protein expression at 10 uM by Western blot analysis; assay type: functional, cell-based; settings: TDE = time-dependent effect
Outline: as §3, with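 “exposed to 10 μM” for “treated with various concentrations”, “different times” for “24 h”, “separated” for “resolved”, “incubated” for “probed”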

[20] = system: A549; test: Induction of apoptosis in human A549 cells assessed as upregulation of Bax protein expression at 10 uM by Western blot analysis; assay type: functional, cell-based; settings: TDE = time-dependent effect
Outline: as §3, with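 “exposed to 10 μM” for “treated with various concentrations”, “different times” for “24 h”, “separated” for “resolved”, “incubated” for “probed”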

[21] = system: A549; test: Induction of apoptosis in human A549 cells assessed as upregulation of Cyt c protein expression at 10 uM by Western blot analysis; assay type: functional, cell-based; settings: TDE = time-dependent effect
Outline: as §3, with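 “exposed to 10 μM” for “treated with various concentrations”, “different times” for “24 h”, “separated” for “resolved”, “incubated” for “probed”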

[22] = system: A549; test: Induction of apoptosis in human A549 cells assessed as upregulation of p53 protein expression at 10 uM by Western blot analysis; assay type: functional, cell-based; settings: TDE = time-dependent effect
Outline: as §3, with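 “exposed to 10 μM” for “treated with various concentrations”, “different times” for “24 h”, “separated” for “resolved”, “incubated” for “probed”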

[23] = system: A549; test: Induction of apoptosis in human A549 cells assessed as upregulation of p21 protein expression at 10 uM by Western blot analysis; assay type: functional, cell-based; settings: TDE = time-dependent effect
Outline: as §3, with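 “exposed to 10 μM” for “treated with various concentrations”, “different times” for “24 h”, “separated” for “resolved”, “incubated” for “probed”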

[24] = system: A549; test: Induction of apoptosis in human A549 cells assessed as increase in caspase 8 activity incubated for 24 hrs by colorimetry; assay type: functional, cell-based; outline: as §2

IC50 [3]: 3.15 µM
IC50 [4]: 20.3 µM
Compound: CN1C(=O)C2(C(C#N)=C(N)Oc3cc4oc(-c5ccccc5)cc(=O)c4c(O)c32)c2cc(Br)ccc21 (centres undefined)
Activity [1]: Dose-dependent effect
inhibition [2]: Dose-dependent effect
inhibition [5]: Dose-dependent effect
inhibition [6]: Dose-dependent effect
Activity [7]: Dose-dependent effect
Activity [8]: 9.33%
Activity [9]: 13.7%
Activity [10]: 24.8%
Activity [11]: 0.732%
Activity [12]: 2.97%
Activity [13]: Dose-dependent effect
fold change (FC) [14]: 5.24
fold change (FC) [15]: 1.81
Activity [16]: Dose-dependent effect
inhibition [17]: Tde
inhibition [18]: Tde
inhibition [19]: Tde
Activity [20]: Tde
Activity [21]: Tde
Activity [22]: Tde
Activity [23]: Tde
Activity [24]: Dose-dependent effect
